# The source made the active and inactive calls. The calls are words filed in the database; no cut-off is given here.
# What was measured:
# Glucocorticoid receptor [1] = biological target: T1, Glucocorticoid receptor (Homo sapiens, UniProt P04150); test: Antagonist activity at glucocorticoid receptor in human HepG2 cells assessed as inhibition of glucocorticoid-induced TAT activity after 24 hrs; assay type: cell-based
# T1 sequence (P04150 whole entry): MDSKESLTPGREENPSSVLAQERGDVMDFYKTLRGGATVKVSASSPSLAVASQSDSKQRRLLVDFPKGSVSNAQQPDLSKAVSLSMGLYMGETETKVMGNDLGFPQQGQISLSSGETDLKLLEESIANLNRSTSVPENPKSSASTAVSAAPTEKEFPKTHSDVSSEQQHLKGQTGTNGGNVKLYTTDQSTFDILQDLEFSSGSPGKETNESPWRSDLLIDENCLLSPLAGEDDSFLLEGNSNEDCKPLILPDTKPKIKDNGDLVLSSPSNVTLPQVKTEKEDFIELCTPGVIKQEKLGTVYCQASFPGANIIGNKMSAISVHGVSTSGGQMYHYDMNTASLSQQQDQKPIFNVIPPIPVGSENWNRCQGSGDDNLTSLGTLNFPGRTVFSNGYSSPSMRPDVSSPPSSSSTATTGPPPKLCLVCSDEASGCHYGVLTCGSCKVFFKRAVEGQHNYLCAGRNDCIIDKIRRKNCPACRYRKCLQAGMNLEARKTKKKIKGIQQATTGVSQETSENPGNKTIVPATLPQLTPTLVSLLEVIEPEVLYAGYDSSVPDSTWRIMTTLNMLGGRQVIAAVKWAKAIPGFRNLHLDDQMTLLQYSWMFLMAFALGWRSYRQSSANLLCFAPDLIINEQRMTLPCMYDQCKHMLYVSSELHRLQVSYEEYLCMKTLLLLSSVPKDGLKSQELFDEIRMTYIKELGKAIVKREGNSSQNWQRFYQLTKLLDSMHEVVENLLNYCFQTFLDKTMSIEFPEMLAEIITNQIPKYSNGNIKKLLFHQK
# Glucocorticoid receptor [2] = biological target: T1, Glucocorticoid receptor; test: Binding affinity to human recombinant glucocorticoid receptor by fluorescence polarization assay
# hERG (KCNH2) [3] = biological target: T2, hERG (KCNH2) (Homo sapiens, UniProt Q12809); test: Inhibition of human ERG at 1 uM by patch clamp technique
# T2 sequence (Q12809 whole entry): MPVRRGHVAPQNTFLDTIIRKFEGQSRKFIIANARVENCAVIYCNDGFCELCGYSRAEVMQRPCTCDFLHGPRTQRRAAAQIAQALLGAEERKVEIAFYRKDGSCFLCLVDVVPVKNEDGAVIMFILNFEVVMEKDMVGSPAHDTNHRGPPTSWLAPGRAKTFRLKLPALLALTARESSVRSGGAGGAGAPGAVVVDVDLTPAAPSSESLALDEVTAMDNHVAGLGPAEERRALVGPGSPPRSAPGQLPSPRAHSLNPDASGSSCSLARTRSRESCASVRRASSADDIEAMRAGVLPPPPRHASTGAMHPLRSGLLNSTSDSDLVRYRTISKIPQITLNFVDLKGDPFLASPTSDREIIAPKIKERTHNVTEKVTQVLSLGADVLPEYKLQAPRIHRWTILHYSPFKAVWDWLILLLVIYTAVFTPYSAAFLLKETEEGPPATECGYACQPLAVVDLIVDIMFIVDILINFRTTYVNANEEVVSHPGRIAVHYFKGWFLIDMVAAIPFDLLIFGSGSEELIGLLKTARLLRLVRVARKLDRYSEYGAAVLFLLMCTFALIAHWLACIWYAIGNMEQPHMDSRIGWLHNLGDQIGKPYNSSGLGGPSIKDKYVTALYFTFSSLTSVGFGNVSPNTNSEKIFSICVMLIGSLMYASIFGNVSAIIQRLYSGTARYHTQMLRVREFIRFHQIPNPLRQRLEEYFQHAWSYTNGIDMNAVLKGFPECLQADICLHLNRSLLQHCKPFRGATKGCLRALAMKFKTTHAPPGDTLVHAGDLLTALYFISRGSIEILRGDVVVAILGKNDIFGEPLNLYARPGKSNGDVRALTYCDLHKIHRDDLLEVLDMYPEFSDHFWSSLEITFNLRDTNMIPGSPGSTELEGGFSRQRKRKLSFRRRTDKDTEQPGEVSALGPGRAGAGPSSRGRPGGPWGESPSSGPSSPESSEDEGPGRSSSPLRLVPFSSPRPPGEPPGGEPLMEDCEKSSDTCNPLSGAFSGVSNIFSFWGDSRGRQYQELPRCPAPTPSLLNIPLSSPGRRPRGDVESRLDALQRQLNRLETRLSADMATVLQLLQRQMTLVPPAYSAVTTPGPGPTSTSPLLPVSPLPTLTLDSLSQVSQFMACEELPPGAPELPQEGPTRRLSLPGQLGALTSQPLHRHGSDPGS
# hERG (KCNH2) [4] = biological target: T2, hERG (KCNH2); test: Inhibition of human ERG at 10 uM by patch clamp technique
# [5] = Cmax in rat at 5 mg/kg, po; assay type: ADME, organism-based; design: dose 5 mg/kg, route oral; conditions: in vivo
# Procedure, shortened: (§1)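 Rat pharmacokinetics: oral dosing at 5 mg/kg in 10% DMSO in 0.5% aqueous methyl cellulose. Intravenous dosing at 1 mg/kg in 10% DMSO, 45% PEG400 and 45% propylene glycol. Plasma Cmax was taken after the oral dose and clearance after the iv dose, and oral bioavailability was derived.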
# [6] = Clearance in rat at 1 mg/kg, iv; assay type: ADME, organism-based; conditions: in vivo; procedure, shortened: as §1
# Rattus norvegicus [7] = test: Reduction in cortisone-induced glucose level in rat at 30 mg/kg, po bid; assay type: functional, organism-based
# Procedure, shortened: (§2)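 Rats received cortisone 30 mg/kg sc once daily for six days. Test agent was given orally twice daily at 30 mg/kg. Glucose and insulin levels were compared with cortisone-only and no-cortisone controls, with mifepristone at the same oral regimen as positive control.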
# Rattus norvegicus [8] = test: Reduction in cortisone-induced insulin level in rat at 30 mg/kg, po bid; assay type: functional, organism-based; procedure, shortened: as §2
Ki (Glucocorticoid receptor [1]) [nM],Ki (Glucocorticoid receptor [2]) [nM],Cmax [5] [ng/mL],clearance [6] [mL/min/kg],Structure (SMILES),inhibition at 1 µM (hERG (KCNH2) [3]) [%],inhibition at 10 µM (hERG (KCNH2) [4]) [%],Activity (Rattus norvegicus [7]),Activity (Rattus norvegicus [8])
16,0.13,,,O=C(c1ccccn1)[C@]12Cc3cnn(-c4ccc(F)cc4)c3C=C1CCN(S(=O)(=O)c1ccc(F)cc1)C2,,,,
7.5,0.22,398,44,O=C(c1ccccn1)[C@]12Cc3cnn(-c4ccc(F)cc4)c3C=C1CCN(S(=O)(=O)c1ccc(F)c(F)c1)C2,10,35,,
14,0.1,155,40,O=C(c1ccccn1)[C@]12Cc3cnn(-c4ccc(F)cc4)c3C=C1CCN(S(=O)(=O)c1cccc(C(F)(F)F)c1)C2,,,,
6.8,0.14,,,Cc1cccc(S(=O)(=O)N2CCC3=Cc4c(cnn4-c4ccc(F)cc4)C[C@]3(C(=O)c3ccccn3)C2)c1,17,30,,
18.5,0.21,,,Cc1ccccc1S(=O)(=O)N1CCC2=Cc3c(cnn3-c3ccc(F)cc3)C[C@]2(C(=O)c2ccccn2)C1,26,45,,
18,0.23,,,O=C(c1nccs1)[C@]12Cc3cnn(-c4ccc(F)cc4)c3C=C1CCN(S(=O)(=O)c1ccc(C(F)(F)F)cc1)C2,,,,
,,,,CC#C[C@]1(O)CC[C@H]2[C@@H]3CCC4=CC(=O)CCC4=C3[C@@H](c3ccc(N(C)C)cc3)C[C@@]21C,,,Active,Active
9.7,0.73,112,103,O=C(c1ccccn1)[C@]12Cc3cnn(-c4ccc(F)cc4)c3C=C1CCN(S(=O)(=O)c1ccc(F)c(C(F)(F)F)c1)C2,16,31,,
63,0.16,,,O=C(c1cocn1)[C@]12Cc3cnn(-c4ccc(F)cc4)c3C=C1CCN(S(=O)(=O)c1ccc(C(F)(F)F)cc1)C2,,,,
22,0.14,,,O=C(c1cscn1)[C@]12Cc3cnn(-c4ccc(F)cc4)c3C=C1CCN(S(=O)(=O)c1ccc(C(F)(F)F)cc1)C2,,,,
4.5,0.22,,,Cc1ccc(S(=O)(=O)N2CCC3=Cc4c(cnn4-c4ccc(F)cc4)C[C@]3(C(=O)c3ccccn3)C2)cc1,34,59,,
98,0.21,,,O=C(c1cnccn1)[C@]12Cc3cnn(-c4ccc(F)cc4)c3C=C1CCN(S(=O)(=O)c1ccc(C(F)(F)F)cc1)C2,,,,

# Source: ChEMBL document CHEMBL3734698, “1H-Pyrazolo[3,4-g]hexahydro-isoquinolines as potent GR antagonists with reduced hERG inhibition and an improved pharmacokinetic profile” (Bioorg Med Chem Lett, 2015)
